The source of these data is ChEMBL document CHEMBL1759890, “3,5-Disubstituted-indole-7-carboxamides: the discovery of a novel series of potent, selective inhibitors of IKK-β” (Bioorg Med Chem Lett, 2011).

As usually defined, the IC50 is the concentration that inhibits the measured activity by half. For orientation: solubility means the dissolved amount per volume that the medium holds. A lower solubility goes with a poorly soluble substance. Usually bioavailability stands for dose-corrected exposure relative to a reference, in per cent. A lower bioavailability goes with poor availability.

≈ marks a conversion by molar mass, not a printed value.

The target in data set [1] is T1, Inhibitor of nuclear factor kappa-B kinase subunit beta (Homo sapiens, UniProt O14920).
T1 sequence (O14920 whole entry): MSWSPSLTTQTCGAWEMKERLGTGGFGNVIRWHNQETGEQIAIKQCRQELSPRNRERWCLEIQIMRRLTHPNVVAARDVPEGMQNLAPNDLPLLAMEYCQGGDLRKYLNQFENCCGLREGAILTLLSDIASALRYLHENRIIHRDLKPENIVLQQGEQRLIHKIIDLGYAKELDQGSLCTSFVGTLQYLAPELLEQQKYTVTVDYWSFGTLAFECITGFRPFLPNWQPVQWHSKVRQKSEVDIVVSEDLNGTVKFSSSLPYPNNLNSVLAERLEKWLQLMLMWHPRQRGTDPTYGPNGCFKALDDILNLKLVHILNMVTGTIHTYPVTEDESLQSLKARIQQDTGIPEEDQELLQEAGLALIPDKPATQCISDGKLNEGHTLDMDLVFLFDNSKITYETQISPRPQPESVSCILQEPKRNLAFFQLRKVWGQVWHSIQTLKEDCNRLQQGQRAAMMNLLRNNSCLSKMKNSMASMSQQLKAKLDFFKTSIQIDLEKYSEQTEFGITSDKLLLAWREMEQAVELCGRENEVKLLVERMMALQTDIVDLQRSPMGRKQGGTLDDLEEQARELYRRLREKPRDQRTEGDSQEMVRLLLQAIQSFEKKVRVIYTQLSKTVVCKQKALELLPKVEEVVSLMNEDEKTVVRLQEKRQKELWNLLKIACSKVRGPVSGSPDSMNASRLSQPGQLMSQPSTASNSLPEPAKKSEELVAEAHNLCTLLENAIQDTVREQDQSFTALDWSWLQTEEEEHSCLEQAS
The data set is described as follows: Inhibition of IKK-beta.

For data set [2], the target named is T2, Inhibitor of nuclear factor kappa-B kinase subunit alpha (Homo sapiens, UniProt O15111).
T2 sequence (O15111 whole entry): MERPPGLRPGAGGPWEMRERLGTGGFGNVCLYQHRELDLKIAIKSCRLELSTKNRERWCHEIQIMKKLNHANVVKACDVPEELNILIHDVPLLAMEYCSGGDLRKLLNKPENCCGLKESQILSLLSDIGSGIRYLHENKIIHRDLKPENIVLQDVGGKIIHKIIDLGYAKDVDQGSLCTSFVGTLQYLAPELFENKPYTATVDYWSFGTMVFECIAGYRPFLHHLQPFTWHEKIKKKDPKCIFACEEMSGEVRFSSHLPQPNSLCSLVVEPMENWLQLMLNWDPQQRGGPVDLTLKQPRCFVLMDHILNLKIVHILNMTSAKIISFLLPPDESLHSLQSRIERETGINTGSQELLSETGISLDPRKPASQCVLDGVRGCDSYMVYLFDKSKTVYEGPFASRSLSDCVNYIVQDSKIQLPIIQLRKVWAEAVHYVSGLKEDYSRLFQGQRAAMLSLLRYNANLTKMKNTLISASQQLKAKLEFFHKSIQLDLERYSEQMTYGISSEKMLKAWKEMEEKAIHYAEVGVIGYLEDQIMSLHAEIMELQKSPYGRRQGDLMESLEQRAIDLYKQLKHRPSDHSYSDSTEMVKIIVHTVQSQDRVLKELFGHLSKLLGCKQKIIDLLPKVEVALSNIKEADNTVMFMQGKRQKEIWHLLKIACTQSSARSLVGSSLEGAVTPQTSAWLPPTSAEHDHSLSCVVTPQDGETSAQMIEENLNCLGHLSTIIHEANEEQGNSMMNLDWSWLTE
The data set is described as follows: Inhibition of IKK-alpha. Put shortly: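 Done the same way as the IKK-β TR-FRET assay but with 6-His-tagged full-length IKK-α. Buffer is 50 mM HEPES, 10 mM MgCl₂, 1 mM CHAPS pH 7.4, 1 mM DTT, 0.01% w/v BSA. GST-IκBα substrate 25 nM final, ATP 1 μM final, DMSO below 5% final. Error about ±0.3 log units.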

Data set [3] relates to PBMC. The data set is described as follows: Antiinflammatory activity in human PBMC assessed as inhibition of LPS-induced TNF-alpha production. The class given is functional, cell-based. The method, boiled down:
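Human peripheral blood mononuclear cells stimulated with LPS. Read-out is inhibition of TNF-α production, reported as pIC50.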

Data set [4] has as its target T3, Inhibitor of nuclear factor kappa-B kinase subunit epsilon (Homo sapiens, UniProt Q14164).
T3 sequence (Q14164 whole entry): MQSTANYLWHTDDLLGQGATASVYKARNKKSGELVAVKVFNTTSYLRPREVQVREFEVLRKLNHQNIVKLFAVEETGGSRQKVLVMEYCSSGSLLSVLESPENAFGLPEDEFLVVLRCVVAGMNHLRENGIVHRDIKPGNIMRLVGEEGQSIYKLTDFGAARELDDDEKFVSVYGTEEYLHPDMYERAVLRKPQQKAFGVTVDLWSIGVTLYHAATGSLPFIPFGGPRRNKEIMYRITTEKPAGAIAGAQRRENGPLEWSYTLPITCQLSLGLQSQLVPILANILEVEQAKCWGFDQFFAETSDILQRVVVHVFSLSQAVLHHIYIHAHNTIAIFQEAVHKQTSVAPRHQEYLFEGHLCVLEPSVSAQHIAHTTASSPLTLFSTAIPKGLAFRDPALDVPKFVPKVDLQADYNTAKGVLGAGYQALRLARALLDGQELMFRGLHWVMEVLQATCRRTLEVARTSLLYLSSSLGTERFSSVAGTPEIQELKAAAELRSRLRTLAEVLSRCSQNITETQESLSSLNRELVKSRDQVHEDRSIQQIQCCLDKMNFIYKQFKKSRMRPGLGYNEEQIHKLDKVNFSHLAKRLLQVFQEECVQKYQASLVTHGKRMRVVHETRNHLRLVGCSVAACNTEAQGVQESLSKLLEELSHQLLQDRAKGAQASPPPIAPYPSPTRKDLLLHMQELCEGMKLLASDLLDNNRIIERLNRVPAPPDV
In words: Inhibition of IKK-epsilon.

The target of data set [5] is T4, Serine/threonine-protein kinase TBK1 (Homo sapiens, UniProt Q9UHD2).
T4 sequence (Q9UHD2 whole entry): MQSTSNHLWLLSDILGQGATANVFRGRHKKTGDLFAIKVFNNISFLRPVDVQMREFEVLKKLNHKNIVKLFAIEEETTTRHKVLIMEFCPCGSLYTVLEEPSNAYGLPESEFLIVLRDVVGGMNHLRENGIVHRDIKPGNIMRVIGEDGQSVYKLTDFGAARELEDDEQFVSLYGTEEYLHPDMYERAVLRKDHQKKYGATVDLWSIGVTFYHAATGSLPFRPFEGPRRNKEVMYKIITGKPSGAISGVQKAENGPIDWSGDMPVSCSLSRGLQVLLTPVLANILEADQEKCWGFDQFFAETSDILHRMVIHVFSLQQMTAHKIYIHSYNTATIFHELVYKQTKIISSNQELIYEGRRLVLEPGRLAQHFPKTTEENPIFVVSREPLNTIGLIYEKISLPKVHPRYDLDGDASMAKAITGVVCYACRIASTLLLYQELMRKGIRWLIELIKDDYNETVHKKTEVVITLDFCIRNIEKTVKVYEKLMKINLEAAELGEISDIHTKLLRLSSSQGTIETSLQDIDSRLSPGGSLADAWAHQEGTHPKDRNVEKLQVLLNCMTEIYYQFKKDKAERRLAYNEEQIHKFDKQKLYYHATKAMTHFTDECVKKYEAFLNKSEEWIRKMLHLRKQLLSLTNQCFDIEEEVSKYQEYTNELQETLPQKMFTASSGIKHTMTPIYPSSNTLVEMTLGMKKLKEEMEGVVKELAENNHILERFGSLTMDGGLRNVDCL
In words: Inhibition of TBK-1.

Data set [6] concerns the target Macrophage colony-stimulating factor 1 receptor (Homo sapiens, UniProt P07333). In words: Inhibition of c-FMS.
For data set [7], the target named is Tyrosine-protein kinase BTK (Homo sapiens, UniProt Q06187). The data set is described as follows: Inhibition of BTK.
Sequence of Tyrosine-protein kinase BTK (Q06187 whole entry): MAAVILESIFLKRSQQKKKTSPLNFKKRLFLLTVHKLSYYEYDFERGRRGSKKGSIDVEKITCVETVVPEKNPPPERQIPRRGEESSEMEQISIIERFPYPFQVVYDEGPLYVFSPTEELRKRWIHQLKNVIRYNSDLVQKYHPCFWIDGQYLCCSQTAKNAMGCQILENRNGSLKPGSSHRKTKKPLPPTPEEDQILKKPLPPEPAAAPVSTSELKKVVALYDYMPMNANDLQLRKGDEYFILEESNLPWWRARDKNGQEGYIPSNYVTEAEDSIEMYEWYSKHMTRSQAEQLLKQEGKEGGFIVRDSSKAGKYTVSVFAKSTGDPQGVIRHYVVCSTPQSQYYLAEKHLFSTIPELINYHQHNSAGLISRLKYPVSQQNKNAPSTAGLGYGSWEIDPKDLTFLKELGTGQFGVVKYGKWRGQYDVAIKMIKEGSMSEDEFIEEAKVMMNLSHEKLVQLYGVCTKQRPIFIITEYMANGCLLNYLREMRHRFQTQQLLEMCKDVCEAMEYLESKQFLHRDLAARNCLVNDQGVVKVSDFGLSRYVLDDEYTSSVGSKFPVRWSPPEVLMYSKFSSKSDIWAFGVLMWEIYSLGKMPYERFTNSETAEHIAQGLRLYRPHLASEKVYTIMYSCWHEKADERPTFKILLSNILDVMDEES
The nature of data set [8]: Aqueous solubility of the compound. The format is physicochemical.
The target in data set [9] is serum albumin (Homo sapiens, UniProt P02768). The data set is described as follows: Binding affinity to human serum albumin. The class given is ADME. To be noted: read-out: PB.
Sequence of serum albumin (P02768 whole entry): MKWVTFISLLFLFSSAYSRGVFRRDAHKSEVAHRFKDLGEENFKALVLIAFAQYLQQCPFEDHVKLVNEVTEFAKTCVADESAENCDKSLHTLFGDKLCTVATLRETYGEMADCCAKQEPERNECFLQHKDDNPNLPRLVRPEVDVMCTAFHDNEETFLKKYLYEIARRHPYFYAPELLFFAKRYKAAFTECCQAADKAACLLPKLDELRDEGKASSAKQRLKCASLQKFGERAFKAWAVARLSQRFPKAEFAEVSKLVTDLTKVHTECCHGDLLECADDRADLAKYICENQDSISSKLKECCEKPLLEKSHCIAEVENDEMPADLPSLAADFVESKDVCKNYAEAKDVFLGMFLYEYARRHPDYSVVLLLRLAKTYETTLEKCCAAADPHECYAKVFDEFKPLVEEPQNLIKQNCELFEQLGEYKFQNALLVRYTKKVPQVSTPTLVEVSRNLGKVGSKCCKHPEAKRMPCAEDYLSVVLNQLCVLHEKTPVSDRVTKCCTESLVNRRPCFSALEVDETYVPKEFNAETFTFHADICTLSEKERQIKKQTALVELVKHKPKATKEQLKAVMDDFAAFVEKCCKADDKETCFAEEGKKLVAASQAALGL
Data set [10] can be described thus: Oral bioavailability in rat. To be noted: in vivo. The class given is ADME, organism-based.

Sequence of Macrophage colony-stimulating factor 1 receptor (P07333 whole entry): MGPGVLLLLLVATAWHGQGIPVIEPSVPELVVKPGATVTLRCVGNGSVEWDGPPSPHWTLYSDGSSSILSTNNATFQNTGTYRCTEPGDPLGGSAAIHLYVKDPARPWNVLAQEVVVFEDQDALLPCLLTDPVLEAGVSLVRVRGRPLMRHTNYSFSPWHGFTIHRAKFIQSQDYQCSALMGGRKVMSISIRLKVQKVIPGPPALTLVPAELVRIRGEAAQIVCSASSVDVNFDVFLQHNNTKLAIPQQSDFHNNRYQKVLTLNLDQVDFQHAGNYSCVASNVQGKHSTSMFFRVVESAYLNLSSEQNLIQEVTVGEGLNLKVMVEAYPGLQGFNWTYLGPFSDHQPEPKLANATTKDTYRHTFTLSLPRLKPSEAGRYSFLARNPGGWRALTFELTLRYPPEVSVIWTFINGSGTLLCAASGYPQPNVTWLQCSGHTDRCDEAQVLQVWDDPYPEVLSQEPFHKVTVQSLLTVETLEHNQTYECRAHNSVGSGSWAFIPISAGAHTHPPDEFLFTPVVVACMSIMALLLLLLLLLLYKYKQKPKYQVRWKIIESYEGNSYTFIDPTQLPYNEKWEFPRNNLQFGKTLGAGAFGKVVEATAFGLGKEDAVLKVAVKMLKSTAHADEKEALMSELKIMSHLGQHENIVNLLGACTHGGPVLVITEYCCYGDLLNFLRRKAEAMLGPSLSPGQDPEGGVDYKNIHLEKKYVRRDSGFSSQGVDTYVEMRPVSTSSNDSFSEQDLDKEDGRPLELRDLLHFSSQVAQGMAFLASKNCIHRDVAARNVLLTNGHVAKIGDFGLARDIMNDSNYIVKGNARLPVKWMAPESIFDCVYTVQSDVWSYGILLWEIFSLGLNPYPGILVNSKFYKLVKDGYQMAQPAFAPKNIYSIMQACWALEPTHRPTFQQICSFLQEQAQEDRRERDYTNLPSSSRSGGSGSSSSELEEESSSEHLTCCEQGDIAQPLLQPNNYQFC

In turn, `NC(=O)c1cc(Br)cc2c3c([nH]c12)CCCC3` gave an IC50 in data set [1] of 2.51 µM.
The same measure, in the same setting: the same measure for `O=C(O)c1cc(-c2ccccc2)cc2cc[nH]c12`: greater than 15.8 µM.
Take `NC(=O)c1cc(-c2ccccc2)cc2cc[nH]c12`: the IC50 in data set [1] is 1.58 µM; in data set [2] it was 10 µM.
As for `N#Cc1cccc(-c2cc(C(N)=O)c3[nH]ccc3c2)c1`, the results for the IC50 in [1] and in data set [2] were 1.58 µM and 10 µM, respectively.
The matching figures for `CS(=O)(=O)Nc1ccc(-c2cc(C(N)=O)c3[nH]ccc3c2)cc1`: 0.501 µM and 3.98 µM.
The matching figures for `NC(=O)c1cc(-c2ccccc2Cl)cc2cc[nH]c12`: 6.31 µM and greater than 15.8 µM.
`NC(=O)c1cc(-c2cccc(Cl)c2)cc2cc[nH]c12`: the figures for the IC50 in data set [1] and in [2] were 0.794 µM and 5.01 µM, respectively.
Taken in the same sequence, the figures for `NC(=O)c1cc(-c2ccc(Cl)cc2)cc2cc[nH]c12` were 0.316 µM and 6.31 µM.
As to `NC(=O)c1cc(-c2cccc(CO)c2)cc2cc[nH]c12`, the IC50 is 2.51 µM in data set [1] and 15.8 µM in data set [2].
Turning to `NC(=O)c1cc(-c2ccc(CO)cc2)cc2cc[nH]c12`, the results for the IC50 in [1] and in data set [2] were 1.26 µM and 15.8 µM, respectively.
In the case of `COc1ccncc1-c1cc(C(N)=O)c2[nH]ccc2c1`, the IC50 in data set [1] was 1.58 µM; in data set [2] it was 12.6 µM.
The matching figures for `NC(=O)c1cc(-c2cc3ccccc3o2)cc2cc[nH]c12`: 0.501 µM and 3.98 µM.
Consider `NC(=O)c1cc(-c2ccccc2)cc2c(C3CCCNC3)c[nH]c12` (centres undefined), for which the IC50 in data set [1] is 0.158 µM; in data set [2], 1.58 µM; in data set [3] it was 0.631 µM; in data set [4], greater than 3.16 µM; in data set [5], greater than 3.16 µM; in data set [6], 1.58 µM. In [7], this molecule gave an IC50 of 1.26 µM. In [8], the concentration in solution (solubility) was 136 µg/mL (≈ 426 µM). Also, in data set [9], the fraction unbound was 0.09. The molecule also had a bioavailability in [10] of 22%.
Regarding `NC(=O)c1cc(-c2ccccc2)cc2c(C3CCNCC3)c[nH]c12`, the IC50 in data set [1] was 0.501 µM; in data set [2], 10 µM.
The matching figures for `CC(C)S(=O)(=O)N1CCC(c2c[nH]c3c(C(N)=O)cc(-c4ccccc4)cc23)CC1`: 0.02 µM and 3.16 µM.
For `CCS(=O)(=O)N1CCC(c2c[nH]c3c(C(N)=O)cc(-c4ccccc4)cc23)CC1`, the IC50 is 0.0251 µM in data set [1] and 2 µM in data set [2].
The matching figures for `NC(=O)c1cc(-c2ccccc2)cc2c(C3CCN(S(=O)(=O)c4ccc(Cl)cc4)CC3)c[nH]c12`: 0.398 µM and 7.94 µM.
For `CCc1ccc(-c2cc(C(N)=O)c(NC(N)=O)s2)cc1`, 0.00794 µM corresponded to half-maximal inhibition in data set [1] (IC50).
Regarding `CN(C)C(=O)c1cc(-c2ccccc2)cc2cc[nH]c12`, the IC50 in data set [1] is greater than 15.8 µM.
As to `NC(=O)c1cc(-c2cncnc2)cc2cc[nH]c12`, the results for the IC50 in data set [1] and in data set [2] were 5.01 µM and 15.8 µM, respectively.
